According to ChEMBL document CHEMBL1142487, “Design, synthesis, and structure-activity relationship of novel opioid kappa-agonists” (Bioorg Med Chem, 2008):
The source made the active and inactive calls. The rule behind the calls is not given here.

Key:
[1] = test system: Mus musculus; experiment: Antinociceptive activity in sc dosed mouse assessed as inhibition of acetic acid-induced writhing administered 15 mins before acetic acid challenge; format: functional
Outline: (§1)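 Male mice (5 weeks old) received test compound sc into the rostral back or po, 15 min before ip 0.6% aqueous acetic acid (0.1 mL/10 g). Writhes were counted over 10 min, starting 10 min after the acid. […] The po/sc ED50 ratio was calculated.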

[2] = target: Kappa-type opioid receptor (Mus musculus) (UniProt P33534); experiment: Agonist activity at kappa opioid receptor in ddy mouse vas deferens assessed as inhibition of electric stimulation-induced contraction at 1 uM; format: functional, tissue-based
[3] = test system: Mus musculus; experiment: Ratio of ED50 for acetic acid-induced writhing in po dosed mouse to ED50 for acetic acid-induced writhing in sc dosed mouse; format: functional; outline: as §1
[4] = target: Delta-type opioid receptor (Mus musculus) (UniProt P32300); experiment: Equilibrium constant, ratio of IC50 for delta opioid receptor in ddy mouse vas deferens in presence of 10 nM Naltrindole to IC50 for delta opioid receptor in ddy mouse vas deferens
Outline: (§2)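 Electrically stimulated ddY mouse vas deferens was held in Krebs-Henseleit at 37 °C under 95% O2/5% CO2. Tissue was preincubated 20 min with antagonist before the test agonist: naloxone 30 nM (μ), NTI 10 nM (δ), or nor-BNI 10 nM (κ). IC50s were compared with and without antagonist. Ke = [antagonist]/(IC50 ratio − 1).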

[5] = target: Kappa-type opioid receptor (Mus musculus) (UniProt P33534); experiment: Equilibrium constant, ratio of IC50 for kappa opioid receptor in ddy mouse vas deferens in presence of 10 nM nor-BNI to IC50 for kappa opioid receptor in ddy mouse vas deferens; outline: as §2
[6] = target: Kappa-type opioid receptor (Mus musculus, UniProt P33534); experiment: Agonist activity at kappa opioid receptor in ddy mouse vas deferens assessed as inhibition of electric stimulation-induced contraction; format: functional, tissue-based
[7] = test system: Mus musculus; experiment: Antinociceptive activity in po dosed mouse assessed as inhibition of acetic acid-induced writhing administered 15 mins before acetic acid challenge; format: functional; outline: as §1
[8] = test system: Mus musculus; experiment: Inhibition of acetic acid-induced writhing in sc dosed mouse up to 180 mins administered 15 mins before acetic acid challenge; format: functional, organism-based
[9] = target: Mu-type opioid receptor (Mus musculus) (UniProt P42866); experiment: Equilibrium constant, ratio of IC50 for mu opioid receptor in ddy mouse vas deferens in presence of 30 nM naloxone to IC50 for mu opioid receptor in ddy mouse vas deferens; outline: as §2
[10] = test system: Mus musculus; experiment: Antinociceptive activity in sc dosed mu opioid receptor antagonist naloxone treated mouse assessed as inhibition of acetic acid-induced writhing administered 15 mins before acetic acid challenge; format: functional, organism-based
[11] = test system: Mus musculus; experiment: Antinociceptive activity in sc dosed kappa opioid receptor antagonist nor-BNI treated mouse assessed as inhibition of acetic acid-induced writhing administered 15 mins before acetic acid challenge; format: functional, organism-based
[12] = test system: Mus musculus; experiment: Antinociceptive activity in sc dosed delta opioid receptor antagonist […] treated mouse assessed as inhibition of acetic acid-induced writhing administered 15 mins before acetic acid challenge; format: functional, organism-based

Row | Compound | ED50 [1] [mg/kg] | Ratio ED50 [3] | Ke [4] [nM] | Ke [5] [nM] | IC50 [6] [nM] | ED50 [7] [mg/kg] | Activity [8] | Ke [9] [nM] | also measured
1 | CCCCCCS[C@@H]1CC[C@@]2(O)[C@H]3Cc4ccc(O)c5c4[C@@]2(CCN3CC2CC2)[C@H]1O5 | 15.8 | – | – | – | – | – | – | – | inhibition [2]: 38%
2 | CN(C(=O)/C=C/c1cccc(C(F)(F)F)c1)[C@@H]1CC[C@@]2(O)[C@H]3Cc4ccc(O)c5c4[C@@]2(CCN3CC2CC2)[C@H]1O5 | – | 7.4 | 291 | 3.2 | 0.47 | 0.034 | – | – | –
3 | CN(C(=O)/C=C/c1ccco1)[C@@H]1CC[C@@]2(O)[C@H]3Cc4ccc(O)c5c4[C@@]2(CCN3CC2CC2)[C@H]1O5 | – | 9.4 | – | 0.2 | 0.55 | 0.015 | Active | – | –
4 | CN(C(=O)/C=C/c1ccccc1)[C@H]1CC[C@@]2(O)[C@H]3Cc4ccc(O)c5c4[C@@]2(CCN3CC2CC2)[C@H]1O5 | 0.0033 | 9.7 | 41.6 | 0.16 | 0.42 | 0.032 | Active | 14000 | –
5 | CCCCCCO[C@@H]1CC[C@@]2(O)[C@H]3Cc4ccc(O)c5c4[C@@]2(CCN3CC2CC2)[C@H]1O5 | 1.78 | – | 1.5 | 0.12 | 16 | – | – | 4.5 | –
6 | CN(C(=O)/C=C/c1ccoc1)[C@@H]1CC[C@@]2(O)[C@H]3Cc4ccc(N)c5c4[C@@]2(CCN3CC2CC2)[C@H]1O5 | 0.2 | – | – | – | – | – | – | – | –
7 | CN(C(=O)/C=C/c1ccoc1)[C@@H]1CC[C@@]2(O)[C@H]3Cc4ccc(O)c5c4[C@@]2(CCN3)[C@H]1O5 | 7.07 | – | – | – | – | – | – | – | –
8 | CN(C(=O)/C=C/c1ccoc1)[C@@H]1CC[C@@]2(O)[C@H]3Cc4ccc(O)c5c4[C@@]2(CCN3CC2CC2)[C@H]1O5.Cl [NALFURAFINE HYDROCHLORIDE] | – | – | – | – | – | 0.032 | Active | – | Activity [10]: Active; Activity [11]: inactive; Activity [12]: Active
9 | CCC/C=C/C(=O)N(C)[C@@H]1CC[C@@]2(O)[C@H]3Cc4ccc(O)c5c4[C@@]2(CCN3CC2CC2)[C@H]1O5 | – | 8.8 | – | 0.072 | 0.647 | 0.21 | – | 1800 | –
10 | O=C(/C=C/c1ccoc1)S[C@@H]1CC[C@@]2(O)[C@H]3Cc4ccc(O)c5c4[C@@]2(CCN3CC2CC2)[C@H]1O5 | > 10 | – | – | – | – | – | – | – | –
11 | CC(=O)Nc1ccc2c3c1O[C@H]1[C@H](N(C)C(=O)/C=C/c4ccoc4)CC[C@@]4(O)[C@@H](C2)N(CC2CC2)CC[C@]314 | > 10 | – | – | – | – | – | – | – | –
12 | CN1CC[C@]23c4c5ccc(O)c4O[C@H]2[C@H](N(C)C(=O)/C=C/c2ccoc2)CC[C@@]3(O)[C@H]1C5 | 1.03 | – | 33 | 6.3 | 55 | – | – | 8.1 | –
13 | CN(C(=O)/C=C/c1ccc(C(F)(F)F)cc1)[C@@H]1CC[C@@]2(O)[C@H]3Cc4ccc(O)c5c4[C@@]2(CCN3CC2CC2)[C@H]1O5 | – | 1.1 | 78 | 0.2 | 0.07 | 0.026 | Active | 524 | –
14 | CN(C(=O)c1ccc2ccccc2c1)[C@@H]1CC[C@@]2(O)[C@H]3Cc4ccc(O)c5c4[C@@]2(CCN3CC2CC2)[C@H]1O5 | 3.6 | – | – | – | – | – | – | – | –
15 | CN(C(=O)/C=C/C1CCCCC1)[C@@H]1CC[C@@]2(O)[C@H]3Cc4ccc(O)c5c4[C@@]2(CCN3CC2CC2)[C@H]1O5 | 0.004 | 17 | 143 | 1.08 | 0.457 | 0.071 | Active | 5710 | –
16 | CN(C(=O)Cc1ccc(Cl)c(Cl)c1)[C@@H]1CC[C@@]2(O)[C@H]3Cc4ccc(O)c5c4[C@@]2(CCN3CC2CC2)[C@H]1O5 | – | 39.1 | 1110 | 1.37 | 17 | 18 | – | 17000 | –
